The source made the active and inactive calls. The rule behind the calls is not given here.
Legend:
[1] = Inhibition of PDE4 in human U937 cells assessed as [3H]cAMP hydrolysis; type: cell-based
[2] = target: 3',5'-cyclic-AMP phosphodiesterase 4A (Homo sapiens, UniProt P27815); assay: Inhibition of human PDE4A4 expressed in sf9 cells
[3] = target: 3',5'-cyclic-AMP phosphodiesterase 4B (Homo sapiens, UniProt Q07343); assay: Inhibition of human PDE4B1 expressed in sf9 cells
[4] = target: 3',5'-cyclic-AMP phosphodiesterase 4C (Homo sapiens, UniProt Q08493); assay: Inhibition of human PDE4C1 expressed in sf9 cells
3',5'-cyclic-AMP phosphodiesterase 4C, sequence (Q08493 whole entry): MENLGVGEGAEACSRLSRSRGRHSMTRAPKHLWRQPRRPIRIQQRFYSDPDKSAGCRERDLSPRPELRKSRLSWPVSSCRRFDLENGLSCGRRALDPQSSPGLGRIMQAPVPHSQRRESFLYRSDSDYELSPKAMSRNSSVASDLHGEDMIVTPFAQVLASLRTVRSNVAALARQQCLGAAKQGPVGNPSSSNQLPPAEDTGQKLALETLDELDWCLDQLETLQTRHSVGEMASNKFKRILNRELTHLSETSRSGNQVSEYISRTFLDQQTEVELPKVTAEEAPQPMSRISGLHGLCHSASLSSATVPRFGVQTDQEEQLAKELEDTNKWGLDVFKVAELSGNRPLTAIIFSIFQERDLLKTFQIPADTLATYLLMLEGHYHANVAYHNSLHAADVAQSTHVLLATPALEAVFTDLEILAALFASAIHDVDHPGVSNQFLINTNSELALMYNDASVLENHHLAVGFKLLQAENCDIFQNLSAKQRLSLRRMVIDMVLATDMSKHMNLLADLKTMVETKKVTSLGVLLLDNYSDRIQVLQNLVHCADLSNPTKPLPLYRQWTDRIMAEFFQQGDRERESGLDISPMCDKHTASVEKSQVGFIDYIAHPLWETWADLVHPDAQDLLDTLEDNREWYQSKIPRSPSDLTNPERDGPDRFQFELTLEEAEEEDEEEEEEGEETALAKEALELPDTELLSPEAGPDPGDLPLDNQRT

[5] = target: T1, 3',5'-cyclic-AMP phosphodiesterase 4D (Homo sapiens, UniProt Q08499); assay: Inhibition of human PDE4D2 expressed in sf9 cells
T1 sequence (Q08499 whole entry): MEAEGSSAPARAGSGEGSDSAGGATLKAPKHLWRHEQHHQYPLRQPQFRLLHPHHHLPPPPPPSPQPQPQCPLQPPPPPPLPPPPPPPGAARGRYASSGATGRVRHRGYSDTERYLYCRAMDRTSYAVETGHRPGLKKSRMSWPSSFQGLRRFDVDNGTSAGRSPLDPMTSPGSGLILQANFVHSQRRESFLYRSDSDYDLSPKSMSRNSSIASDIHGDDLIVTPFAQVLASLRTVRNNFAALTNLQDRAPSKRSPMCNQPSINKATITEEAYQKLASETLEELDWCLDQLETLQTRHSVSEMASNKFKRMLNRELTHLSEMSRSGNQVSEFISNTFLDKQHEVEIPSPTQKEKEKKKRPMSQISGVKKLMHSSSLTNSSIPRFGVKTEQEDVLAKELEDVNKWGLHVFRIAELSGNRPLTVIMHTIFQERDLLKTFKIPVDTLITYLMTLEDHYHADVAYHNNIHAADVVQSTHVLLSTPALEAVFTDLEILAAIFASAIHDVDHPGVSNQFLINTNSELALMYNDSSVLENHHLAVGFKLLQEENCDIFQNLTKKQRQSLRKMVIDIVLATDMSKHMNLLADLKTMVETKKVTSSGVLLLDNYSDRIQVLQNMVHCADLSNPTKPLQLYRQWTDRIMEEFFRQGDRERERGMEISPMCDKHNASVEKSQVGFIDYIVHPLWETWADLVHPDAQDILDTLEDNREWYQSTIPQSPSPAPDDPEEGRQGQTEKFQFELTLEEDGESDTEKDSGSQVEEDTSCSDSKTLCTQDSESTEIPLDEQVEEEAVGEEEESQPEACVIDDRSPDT

[6] = target: T1, 3',5'-cyclic-AMP phosphodiesterase 4D; assay: Inhibition of human PDE4D3 expressed in sf9 cells
Homo sapiens [7] = species on record: Homo sapiens; assay: Inhibition of PDE3 in human U937 cells assessed as [3H]cAMP hydrolysis at 10 uM; type: cell-based
[8] = target: RAF proto-oncogene serine/threonine-protein kinase (Homo sapiens) (UniProt P04049); assay: Inhibition of c-RAF (unknown origin) at 10 uM relative to control
RAF proto-oncogene serine/threonine-protein kinase (Homo sapiens), sequence (P04049 whole entry): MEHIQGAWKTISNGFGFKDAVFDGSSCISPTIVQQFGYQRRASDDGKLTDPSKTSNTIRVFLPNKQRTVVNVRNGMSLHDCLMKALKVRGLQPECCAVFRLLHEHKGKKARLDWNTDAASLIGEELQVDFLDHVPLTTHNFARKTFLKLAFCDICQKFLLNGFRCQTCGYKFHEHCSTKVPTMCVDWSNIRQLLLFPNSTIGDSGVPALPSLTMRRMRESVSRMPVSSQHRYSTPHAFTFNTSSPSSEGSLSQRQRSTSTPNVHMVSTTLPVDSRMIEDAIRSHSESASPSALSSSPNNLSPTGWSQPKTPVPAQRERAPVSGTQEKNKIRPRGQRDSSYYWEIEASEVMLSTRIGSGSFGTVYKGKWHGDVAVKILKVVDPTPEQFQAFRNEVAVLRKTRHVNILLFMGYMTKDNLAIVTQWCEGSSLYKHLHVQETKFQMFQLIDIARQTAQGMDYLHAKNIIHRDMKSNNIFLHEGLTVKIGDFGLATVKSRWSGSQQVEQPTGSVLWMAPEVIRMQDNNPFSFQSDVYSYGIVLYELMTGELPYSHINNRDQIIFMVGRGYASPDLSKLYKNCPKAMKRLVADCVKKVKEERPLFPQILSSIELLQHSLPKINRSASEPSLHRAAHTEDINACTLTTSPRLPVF

[9] = target: Mitogen-activated protein kinase 9 (Homo sapiens) (UniProt P45984); assay: Inhibition of JNK2alpha2 (unknown origin) at 10 uM relative to control
Mitogen-activated protein kinase 9 (Homo sapiens), sequence (P45984 whole entry, looked up): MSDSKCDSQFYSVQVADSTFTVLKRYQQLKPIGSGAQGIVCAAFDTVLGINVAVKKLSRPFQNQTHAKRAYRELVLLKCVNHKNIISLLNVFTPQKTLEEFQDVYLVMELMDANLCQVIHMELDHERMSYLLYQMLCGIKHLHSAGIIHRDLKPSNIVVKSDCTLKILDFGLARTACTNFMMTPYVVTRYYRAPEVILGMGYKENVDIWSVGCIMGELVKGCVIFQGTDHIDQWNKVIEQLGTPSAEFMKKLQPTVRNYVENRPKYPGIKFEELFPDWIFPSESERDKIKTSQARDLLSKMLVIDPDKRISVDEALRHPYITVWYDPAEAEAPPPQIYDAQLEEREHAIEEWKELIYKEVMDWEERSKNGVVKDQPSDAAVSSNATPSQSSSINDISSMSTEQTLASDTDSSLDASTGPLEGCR

[10] = target: Mitogen-activated protein kinase 13 (Homo sapiens) (UniProt O15264); assay: Inhibition of p38MAPK delta (unknown origin) at 10 uM relative to control
Mitogen-activated protein kinase 13 (Homo sapiens), sequence (O15264 whole entry): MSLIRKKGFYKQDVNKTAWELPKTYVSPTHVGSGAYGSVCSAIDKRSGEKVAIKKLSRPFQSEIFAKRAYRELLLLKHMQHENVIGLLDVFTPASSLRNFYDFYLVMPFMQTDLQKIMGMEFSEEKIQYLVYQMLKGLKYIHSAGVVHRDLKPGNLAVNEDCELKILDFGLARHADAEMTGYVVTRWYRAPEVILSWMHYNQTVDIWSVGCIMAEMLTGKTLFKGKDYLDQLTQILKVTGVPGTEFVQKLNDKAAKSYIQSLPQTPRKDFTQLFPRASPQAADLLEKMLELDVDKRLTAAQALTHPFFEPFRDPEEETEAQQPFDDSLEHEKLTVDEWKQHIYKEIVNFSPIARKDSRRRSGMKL

[11] = target: Mitogen-activated protein kinase 14 (Homo sapiens, UniProt Q16539); assay: Inhibition of P38 MAPKalpha in LPS-stimulated human whole blood assessed as decrease in TNFalpha level
Mitogen-activated protein kinase 14, sequence (Q16539 whole entry): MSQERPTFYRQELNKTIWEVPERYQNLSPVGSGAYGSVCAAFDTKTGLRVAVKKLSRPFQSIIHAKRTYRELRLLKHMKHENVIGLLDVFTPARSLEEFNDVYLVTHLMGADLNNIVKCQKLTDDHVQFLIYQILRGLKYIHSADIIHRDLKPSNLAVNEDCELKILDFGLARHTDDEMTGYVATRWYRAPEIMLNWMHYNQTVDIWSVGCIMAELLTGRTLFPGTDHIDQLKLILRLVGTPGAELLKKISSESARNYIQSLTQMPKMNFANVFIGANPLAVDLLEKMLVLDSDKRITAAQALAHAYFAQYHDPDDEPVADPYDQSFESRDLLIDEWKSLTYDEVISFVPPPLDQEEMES

Canis familiaris = assay: Tmax in Beagle dog assessed as 4-(4-(4-fluorophenyl)-1-methyl-2-(methylsulfinyl)-1H-imidazol-5-yl)pyridin-2-amine level at 40 mg/kg, po by LC-MS/MS analysis; type: ADME, organism-based, Canis lupus familiaris; details: in vivo
[12] = Tmax in human at 10 mg, po administered as single dose; type: ADME, organism-based; details: in vivo
How it was run: (§1)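 Healthy subjects received single oral doses of 10, 20, 30 or 50 mg in a placebo-controlled, single-blind, randomized consecutive-dose study; 10 mg was also given fasting vs fed in a crossover. Plasma drug was sampled pre-dose and from 0.25 to 36 h post-dose. Mean Tmax was taken from individual concentration–time profiles.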

[13] = Tmax in human at 50 mg, po administered as single dose; type: ADME, organism-based; details: in vivo; how it was run: as §1
[14] = Tmax in fasting human at 10 mg, po administered as single dose; type: ADME, organism-based; details: in vivo; how it was run: as §1
[15] = Tmax in fed human at 10 mg, po administered as single dose; type: ADME, organism-based; details: in vivo; how it was run: as §1
[16] = Tmax in human at 20 mg, po administered as single dose; type: ADME, organism-based; details: in vivo; how it was run: as §1
[17] = Tmax in human at 30 mg, po administered as single dose; type: ADME, organism-based; details: in vivo; how it was run: as §1
[18] = Cmax in human at 10 mg, po administered as single dose; type: ADME, organism-based; parameters: dose 10 mg, route oral; details: in vivo
How it was run: (§2)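 Oral single-dose PK; plasma concentrations of parent and metabolite measured. Dogs: blood sampled 0.25 to 24 h after dosing. Humans: healthy subjects, placebo-controlled single-blind randomized consecutive dosing, plasma sampled predose and 0.25–36 h post dose. 10 mg also given fasting and fed in crossover. Parameters derived from individual concentration–time profiles.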

[19] = Cmax in human at 50 mg, po administered as single dose; type: ADME, organism-based; parameters: dose 50 mg, route oral; details: in vivo
[20] = Cmax in fasting human at 10 mg, po administered as single dose; type: ADME, organism-based; parameters: dose 10 mg, route oral; details: in vivo
How it was run: (§3)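 Placebo-controlled, single-blind, randomized, consecutive-dosing study in healthy subjects given single oral doses, with 10 mg also given fasting and fed in a crossover. Plasma parent and active metabolite were measured predose and from 0.25 to 36 h post dose. PK parameters were derived from individual concentration–time profiles and reported as means.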

[21] = Cmax in fed human at 10 mg, po administered as single dose; type: ADME, organism-based; parameters: dose 10 mg, route oral; details: in vivo; how it was run: as §3
[22] = Cmax in human at 20 mg, po administered as single dose; type: ADME, organism-based; parameters: dose 20 mg, route oral; details: in vivo; how it was run: as §2
[23] = Cmax in human at 30 mg, po administered as single dose; type: ADME, organism-based; parameters: dose 30 mg, route oral; details: in vivo; how it was run: as §2
[24] = AUC (0 to t) in human at 10 mg, po administered as single dose; type: ADME, organism-based; details: in vivo; how it was run: as §3
[25] = AUC (0 to t) in human at 50 mg, po administered as single dose; type: ADME, organism-based; details: in vivo; how it was run: as §3
[26] = AUC (0 to t) in fasting human at 10 mg, po administered as single dose; type: ADME, organism-based; details: in vivo; how it was run: as §3
[27] = AUC (0 to t) in fed human at 10 mg, po administered as single dose; type: ADME, organism-based; details: in vivo; how it was run: as §3
[28] = AUC (0 to t) in human at 20 mg, po administered as single dose; type: ADME, organism-based; details: in vivo; how it was run: as §3
[29] = AUC (0 to t) in human at 30 mg, po administered as single dose; type: ADME, organism-based; details: in vivo; how it was run: as §3
[30] = AUC (0 to infinity) in human at 10 mg, po administered as single dose; type: ADME, organism-based; parameters: dose 10 mg, time infinity, route oral; details: in vivo; how it was run: as §3
[31] = AUC (0 to infinity) in human at 50 mg, po administered as single dose; type: ADME, organism-based; parameters: dose 50 mg, time infinity, route oral; details: in vivo; how it was run: as §3
[32] = AUC (0 to infinity) in fasting human at 10 mg, po administered as single dose; type: ADME, organism-based; parameters: dose 10 mg, time infinity, route oral; details: in vivo; how it was run: as §3
[33] = AUC (0 to infinity) in fed human at 10 mg, po administered as single dose; type: ADME, organism-based; parameters: dose 10 mg, route oral, time infinity; details: in vivo; how it was run: as §3
[34] = AUC (0 to infinity) in human at 20 mg, po administered as single dose; type: ADME, organism-based; parameters: dose 20 mg, time infinity, route oral; details: in vivo; how it was run: as §3
[35] = AUC (0 to infinity) in human at 30 mg, po administered as single dose; type: ADME, organism-based; parameters: dose 30 mg, time infinity, route oral; details: in vivo; how it was run: as §3
[36] = Half life in human at 10 mg, po administered as single dose; type: ADME, organism-based; details: in vivo; how it was run: as §2
[37] = Half life in human at 50 mg, po administered as single dose; type: ADME, organism-based; details: in vivo; how it was run: as §2
[38] = Half life in fasting human at 10 mg, po administered as single dose; type: ADME, organism-based; details: in vivo; how it was run: as §2
[39] = Half life in fed human at 10 mg, po administered as single dose; type: ADME, organism-based; details: in vivo; how it was run: as §2
[40] = Half life in human at 20 mg, po administered as single dose; type: ADME, organism-based; details: in vivo; how it was run: as §2
[41] = Half life in human at 30 mg, po administered as single dose; type: ADME, organism-based; details: in vivo; how it was run: as §2
Homo sapiens [42] = assay: Toxicity in human assessed as effect on CNS at 50 mg, po administered as single dose; type: organism-based; details: in vivo
How it was run: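 Single oral 50 mg dose given to healthy subjects in a placebo-controlled, single-blind, randomized FIH study. Adverse events, vital signs and physical findings were recorded, including CNS effects.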

[43] = Fraction unbound in human plasma; type: ADME, cell-free
How it was run: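 Plasma protein binding measured in human, Sprague–Dawley rat and Cynomolgus monkey plasma at 1, 10 and 30 μM compound. Reported as unbound fraction (%).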

[44] = target: cGMP-specific 3',5'-cyclic phosphodiesterase (Homo sapiens) (UniProt O76074); assay: Inhibition of PDE5 in human U937 cells assessed as [3H]cAMP hydrolysis at 10 uM; type: cell-based

3',5'-cyclic-AMP phosphodiesterase 4A, sequence (P27815 whole entry): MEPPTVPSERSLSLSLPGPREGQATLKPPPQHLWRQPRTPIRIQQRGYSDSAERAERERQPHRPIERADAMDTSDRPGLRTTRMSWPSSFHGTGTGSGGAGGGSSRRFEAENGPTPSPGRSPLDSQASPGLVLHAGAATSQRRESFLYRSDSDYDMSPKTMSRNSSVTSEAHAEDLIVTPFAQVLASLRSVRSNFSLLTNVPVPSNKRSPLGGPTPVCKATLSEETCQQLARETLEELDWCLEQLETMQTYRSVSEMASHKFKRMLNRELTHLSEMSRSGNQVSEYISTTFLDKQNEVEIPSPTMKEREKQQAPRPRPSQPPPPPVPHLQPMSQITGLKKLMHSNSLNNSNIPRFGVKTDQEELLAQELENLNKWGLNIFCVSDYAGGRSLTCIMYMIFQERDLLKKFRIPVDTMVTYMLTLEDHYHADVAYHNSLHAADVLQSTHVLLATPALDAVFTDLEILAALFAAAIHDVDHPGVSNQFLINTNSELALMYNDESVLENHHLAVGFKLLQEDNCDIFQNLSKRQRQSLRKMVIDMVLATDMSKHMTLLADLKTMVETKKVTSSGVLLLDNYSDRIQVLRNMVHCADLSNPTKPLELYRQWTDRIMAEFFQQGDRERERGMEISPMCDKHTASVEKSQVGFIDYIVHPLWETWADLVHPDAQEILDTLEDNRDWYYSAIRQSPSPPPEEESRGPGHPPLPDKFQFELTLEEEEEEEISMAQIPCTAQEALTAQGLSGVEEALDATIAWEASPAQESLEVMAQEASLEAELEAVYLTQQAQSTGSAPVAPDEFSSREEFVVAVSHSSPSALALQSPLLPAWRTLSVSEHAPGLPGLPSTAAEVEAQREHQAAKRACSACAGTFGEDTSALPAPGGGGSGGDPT
3',5'-cyclic-AMP phosphodiesterase 4B, sequence (Q07343 whole entry): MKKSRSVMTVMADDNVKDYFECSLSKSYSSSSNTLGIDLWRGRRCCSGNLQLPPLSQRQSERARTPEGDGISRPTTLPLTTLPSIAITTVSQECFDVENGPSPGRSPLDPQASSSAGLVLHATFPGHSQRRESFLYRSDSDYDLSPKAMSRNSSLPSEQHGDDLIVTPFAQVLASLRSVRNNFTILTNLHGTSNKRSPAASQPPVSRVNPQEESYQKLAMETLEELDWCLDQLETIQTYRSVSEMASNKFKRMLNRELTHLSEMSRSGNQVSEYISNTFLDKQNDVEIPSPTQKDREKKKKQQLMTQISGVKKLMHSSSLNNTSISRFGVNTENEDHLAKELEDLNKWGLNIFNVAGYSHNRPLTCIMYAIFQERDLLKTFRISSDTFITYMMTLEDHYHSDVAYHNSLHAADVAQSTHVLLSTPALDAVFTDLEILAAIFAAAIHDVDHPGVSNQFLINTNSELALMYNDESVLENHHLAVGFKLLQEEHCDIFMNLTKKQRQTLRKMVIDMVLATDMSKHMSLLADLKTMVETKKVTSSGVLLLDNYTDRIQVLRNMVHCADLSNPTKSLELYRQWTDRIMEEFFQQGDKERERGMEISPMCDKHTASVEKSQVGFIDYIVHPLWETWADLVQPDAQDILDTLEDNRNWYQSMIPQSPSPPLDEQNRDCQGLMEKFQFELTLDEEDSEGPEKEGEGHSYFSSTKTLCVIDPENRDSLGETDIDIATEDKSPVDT

Cn1c([S+](C)[O-])nc(-c2ccc(F)cc2)c1-c1ccnc(N)c1 (centres undefined)
IC50 [1]: 2 µM | IC50 [2]: 9.9 µM | IC50 [3]: 3.5 µM | IC50 [4]: > 10 µM | IC50 [5]: 2.4 µM | IC50 [6]: 0.7 µM | inhibition (Homo sapiens [7]): inactive | inhibition [8]: inactive | inhibition [9]: inactive | inhibition [10]: inactive | IC50 [11]: 0.71 µM | Tmax (Canis familiaris): 4 h | Tmax [12]: 4.7 h | Tmax [13]: 5 h | Tmax [14]: 6 h | Tmax [15]: 6.7 h | Tmax [16]: 5 h | Tmax [17]: 6 h | Cmax [18]: 190 nM | Cmax [19]: 600 nM | Cmax [20]: 150 nM | Cmax [21]: 140 nM | Cmax [22]: 360 nM | Cmax [23]: 420 nM | AUC(0-t) [24]: 2.95 µM·h | AUC(0-t) [25]: 8.73 µM·h | AUC(0-t) [26]: 2.82 µM·h | AUC(0-t) [27]: 2.6 µM·h | AUC(0-t) [28]: 6.38 µM·h | AUC(0-t) [29]: 7.37 µM·h | AUC(0-inf) [30]: 3.43 µM·h | AUC(0-inf) [31]: 9.4 µM·h | AUC(0-inf) [32]: 3.29 µM·h | AUC(0-inf) [33]: 3.07 µM·h | AUC(0-inf) [34]: 7.17 µM·h | AUC(0-inf) [35]: 8.55 µM·h | half-life [36]: 9.5 h | half-life [37]: 9 h | half-life [38]: 11.3 h | half-life [39]: 10.7 h | half-life [40]: 10.9 h | half-life [41]: 11.3 h | Activity (Homo sapiens [42]): Non-Toxic | fraction unbound [43]: 0.5 | inhibition [44]: inactive

CC(=O)Nc1cc(-c2c(-c3ccc(F)cc3)nc([S+](C)[O-])n2C)ccn1 (centres undefined)
IC50 [1]: 0.2 to 0.4 µM | IC50 [2]: 2.9 µM | IC50 [3]: 1.9 µM | IC50 [4]: 6.4 µM | IC50 [5]: 1.1 µM | IC50 [6]: 0.8 µM | inhibition (Homo sapiens [7]): inactive | inhibition [8]: 36% | inhibition [9]: 51% | inhibition [10]: 35% | IC50 [11]: 0.71 µM | Tmax [12]: 2.2 h | Tmax [13]: 1.5 h | Tmax [14]: 3.3 h | Tmax [15]: 3.7 h | Tmax [16]: 2.9 h | Tmax [17]: 2.3 h | Cmax [18]: 200 nM | Cmax [19]: 590 nM | Cmax [20]: 140 nM | Cmax [21]: 140 nM | Cmax [22]: 310 to 314 nM | Cmax [23]: 420 nM | AUC(0-t) [24]: 0.95 µM·h | AUC(0-t) [25]: 3.4 µM·h | AUC(0-t) [26]: 0.73 µM·h | AUC(0-t) [27]: 0.79 µM·h | AUC(0-t) [28]: 1.99 µM·h | AUC(0-t) [29]: 2.65 µM·h | AUC(0-inf) [30]: 1.04 µM·h | AUC(0-inf) [31]: 3.58 µM·h | AUC(0-inf) [32]: 0.82 µM·h | AUC(0-inf) [33]: 0.88 µM·h | AUC(0-inf) [34]: 2.24 µM·h | AUC(0-inf) [35]: 3.05 µM·h | half-life [36]: 2.7 h | half-life [37]: 3.2 h | half-life [38]: 2.8 h | half-life [39]: 2.8 h | half-life [40]: 3.3 h | half-life [41]: 3.4 h | Activity (Homo sapiens [42]): Non-Toxic | fraction unbound [43]: 0.5 | inhibition [44]: inactive

From ChEMBL document CHEMBL4028848, “Discovery of N-{4-[5-(4-Fluorophenyl)-3-methyl-2-methylsulfanyl-3H-imidazol-4-yl]-pyridin-2-yl}-acetamide (CBS-3595), a Dual p38α MAPK/PDE-4 Inhibitor with Activity against TNFα-Related Diseases” (J Med Chem, 2017)
